The RNAGym collection of RNA variant scans (doi:10.1101/gad.245936.114)
This sample holds only a part of the variants without activity.

B1: tRNA (parent)
chain: CUCUCGGUAGCCAAGUUGGUUUAAGGCGCAAGACUUUAAUUUAUCACUACGAAAUCUUGAGAUCGGGCGUUCGACUCGCCCCCGGGAGAUUUUUUCCUCGAGCAA

Variants of: B1
Assay: nonsense suppression (GFP-seq) (ratio to wild type); higher = more function; SUP4oc tRNA, yeast GFP reporter sort-seq
How it was run: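 Yeast were grown in raffinose/galactose medium with 80 mg/L adenine, each strain bearing a genome-integrated ochre-suppressor tRNA variant from a ~3% random-mutation library, a galactose-driven GFP ochre reporter, and RFP. After sorting into GFP/RFP bins, every bin was sequenced on an Illumina platform at phred ≥30. The GFPSEQ value, a measure of nonsense suppression, is the weighted bin median GFP/RFP relative to the unmutated parent tRNA, using each variant's estimated cell share per bin as the weight. Only variants with ≥100 reads and ≥30 cells were included.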

Variant	nonsense suppression
U16A G61A	0.819
A13G A31G	0.149
U17A	0.937
C12U A54C	0.0512
A9C C68U G78C	0.0334
G19A U63C C82A	≤ 0.026
U20G G59C C64A G85U	≤ 0.026
U17C C75A G88A	≤ 0.026
C3U C80U	0.0737
C27G U57C G59U G86U	≤ 0.026
U20A A24C	0.192
C72G G88U	≤ 0.026
U4C G7U U8C G69C	≤ 0.026
A13U A54C G66A A74C G86A	≤ 0.026
G19U G26C U57C	≤ 0.026
A9G A14G	0.0311
C29A C72A U76A	≤ 0.026
C3A U4A A62G	≤ 0.026
A13C C75A	1.09
G7A A13U U58G G86C	≤ 0.026
A9G U20G C75G	0.831
A24U U35A	≤ 0.026
U16G G25C	0.2
C1A G26C	≤ 0.026

Variant	nonsense suppression
U21C A31G	1
A30G A89C	0.0603
A33G G86C	0.0374
U8A U57G C82A	≤ 0.026
U20G A54U	1.04
C12U C79U	0.205
U16C U21G A31G G32C G69A U71C C75A G86A	≤ 0.026
A13C A31C U76A	≤ 0.026
U4C A33G	0.0434
U22C C29U G61A	0.386
C5A C27G G73A	≤ 0.026
U20C C83G G86A	≤ 0.026
A13G C80U	0.0419
U17C A87G	0.226
A9U A13U A24G	0.212
G7U G28U U71G C72A G86U	≤ 0.026
G15U G18A U58C G85U	≤ 0.026
G61U C80U	0.677
U4C U8G G65A	≤ 0.026
A13G G67C C83G	≤ 0.026
A54G C72A	≤ 0.026
C34U A60C C72A	≤ 0.026
C3U U16A	0.16
A13C U21A	1.19

Variant	nonsense suppression
U20A A23G U63C	≤ 0.026
U2C C79G	≤ 0.026
A14G G86U	≤ 0.026
G66C G78A	0.0452
C1A G18C	≤ 0.026
G7U G65A U76A	≤ 0.026
G7C U22C G26A	≤ 0.026
U17G	0.999
G10U G66U G85A	≤ 0.026
C1U G6A C64G	≤ 0.026
A33G U57A	≤ 0.026
U4C U22A G86A	0.552
U22G C29U G32A	≤ 0.026
A9U G28U A62G U71G	≤ 0.026
G28C G84C	0.239
G28U A60C	0.669
G6U C11U A13U	≤ 0.026
U21G U22G	0.571
A62C C64U G84C	≤ 0.026
G84A G86U	≤ 0.026
U16A G65A G66A	≤ 0.026
U17A A33C U76C C79A C80U	≤ 0.026
U17C G88U	≤ 0.026
A14C U71A	≤ 0.026

Variant	nonsense suppression
C11U U63G	0.034
U2G C12A	≤ 0.026
A13U A62C	0.029
A9U G88A	0.0329
G7A G59A U71G G73A G84A G85U	≤ 0.026
A31C G59C	≤ 0.026
G10U A30C U57C U63C	≤ 0.026
G7C U57A	≤ 0.026
U21A G66U C80G	0.219
A24C C29U	0.751
C5G G25C G69C	≤ 0.026
A9G U22C	0.323
C12A G78A	0.045
G10U G85C	≤ 0.026
A14G A54G	≤ 0.026
U17C U22A	0.758
C3U U20A G26A	≤ 0.026
C3U G86A	1.07
A54U	1.04
A9U A13U	0.819
U4C C34G C82U	0.179
A24U A62U	0.0332
U76C G78C	0.118
A13U U57A	0.0273

Variant	nonsense suppression
U20G U55C	0.849
U57A C75A	0.681
G28A C81U	1.2
G28A G61A	0.8
C3U G61C	0.164
C1A C11U C12U A14U A62U	≤ 0.026
A24C U57A	0.0454
C5G U20G C75G G88U	≤ 0.026
G7U C82A	1.02
C29U A30G A54C C75A	0.0386
C5A U8C G15C A60C	≤ 0.026
U57C C79U	≤ 0.026
U2A C29U	0.0437
A24C G25U	≤ 0.026
A87G	1.16
G26C U57A A89C	≤ 0.026
U4G U57G	0.0369
A9G U16G	0.551
G15A U16A	0.0275
U55G U63A G86C	≤ 0.026
C5G G6A A33U U35G U70C	≤ 0.026
G28A U63A C68G U70A G85C	≤ 0.026
C3G U8G U21C C34U	≤ 0.026
U8C G65A C72U	≤ 0.026

Variant	nonsense suppression
C12A G61C G66C	≤ 0.026
A30G C83A	≤ 0.026
C11U A23G A31G U76A	≤ 0.026
G32C C81G	≤ 0.026
U8A A60C G73U A87C	≤ 0.026
U63G	1.14
A14G A30G	0.03
U55A C64G	≤ 0.026
C29U C83U	0.0384
G32C U63C	≤ 0.026
A24C A87U	0.0833
A24G G59C	≤ 0.026
G26C U55A	≤ 0.026
U20A	1.18
A9U G84U	0.0747
A24G C79G G86C	≤ 0.026
U22C G73A	0.848
C3A C29U A87G	≤ 0.026
A30U A31G	0.25
U16G A23G	0.129
C34U A54C C56G G73A G88C	≤ 0.026
A54C G61C	0.216
A13G G61C	0.0301
G6A U55G	≤ 0.026

Variant	nonsense suppression
A60G G86U	0.0427
C3U G10C U17G U22A G25C	≤ 0.026
A13U C64U	0.0285
U8A A14G	0.18
U8C C81G	≤ 0.026
C5G A74G	≤ 0.026
U2A A60G	0.0755
U21A C79G	≤ 0.026
G19A A31G	0.0307
G65U G84U	≤ 0.026
A9U U16A	0.13
A13C A33U	0.0508
A13U A14C U35A A60C C72U	≤ 0.026
G28A A31G	0.98
C3A G66C	≤ 0.026
G67A	0.188
A14U G86A	≤ 0.026
G10C C29G C79U	≤ 0.026
A24U G61C	≤ 0.026
G28C C34A C68G A89G	≤ 0.026
U20C C64U	0.0503
U2A G65C	≤ 0.026
U71G C72U	≤ 0.026
